{"data": "Measured values of several laboratories", "observed": "microbial growth"}
{"SMILES": "Cc1cc(O)cc(Nc2nnc(-c3n[nH]c4ccc(C)cc34)s2)c1", "organism": "Serratia marcescens", "strain": "ATCC8100", "MIC": "125 µg/mL"}
{"SMILES": "Nc1nn2c(-c3ccc(Cl)cc3Cl)cc(-c3ccc(OCc4ccccc4)cc3)nc2c1N=Nc1ccc(F)cc1", "organism": "Enterobacter cloacae", "strain": "ATCC23355", "MIC": "15.6 µg/mL"}
{"SMILES": "CO/N=C(\\C(=O)N[C@@H]1C(=O)N2C(C(=O)O)=CCS[C@H]12)c1csc(N)n1", "organism": "Enterobacter cloacae", "method": "broth dilution", "strain": "ATCC13047", "MIC": "2 µg/mL"}
{"SMILES": "Cc1ccc(N=Nc2c(N)nn3c(-c4ccco4)cc(-c4ccc(OCc5ccccc5)cc4)nc23)cc1", "organism": "Enterobacter cloacae", "strain": "ATCC23355", "MIC": "31.3 µg/mL"}
{"SMILES": "CCCCCCC#Cc1cncc(-c2nnc(SCc3ccc([N+](=O)[O-])o3)n2CCCN)c1", "organism": "Enterobacter cloacae", "method": "broth dilution", "strain": "DSM30054", "MIC": "> 64 µg/mL"}
{"SMILES": "COc1ccc(N=Nc2c(N)nn3c(-c4ccc(Cl)cc4Cl)cc(-c4ccc(OCc5ccccc5)cc4)nc23)cc1", "organism": "Enterobacter cloacae", "strain": "ATCC23355", "MIC": "62.5 µg/mL"}
{"SMILES": "Cc1ccc2[nH]nc(-c3nnc(Nc4ccc(C)c(C)c4)s3)c2c1", "organism": "Serratia marcescens", "strain": "ATCC8100", "MIC": "123 µg/mL"}
{"SMILES": "Cc1ccc(N=Nc2c(N)nn3c(-c4ccc(C)cc4)cc(-c4ccc(OCc5ccccc5)cc4)nc23)cc1", "organism": "Enterobacter cloacae", "strain": "ATCC23355", "MIC": "15.6 µg/mL"}
{"SMILES": "CC1(C)S[C@@H]2[C@H](NC(=O)[C@H](N)c3ccc(O)cc3)C(=O)N2[C@H]1C(=O)O", "organism": "Enterobacter cloacae", "method": "broth dilution", "strain": "ATCC13047", "MIC": "> 64 µg/mL"}
{"SMILES": "CCCCCCC#Cc1cncc(-c2nnc(SCc3cc(C(F)(F)F)cc(C(F)(F)F)c3)n2CCCN)c1", "organism": "Enterobacter cloacae", "method": "broth dilution", "strain": "DSM30054", "MIC": "> 64 µg/mL"}
{"SMILES": "Cc1cc(Nc2nnc(-c3n[nH]c4ccc(C)cc34)s2)cc([N+](=O)[O-])c1", "organism": "Serratia marcescens", "strain": "ATCC8100", "MIC": "198 µg/mL"}
{"SMILES": "CCCCCCC#Cc1cncc(-c2nnc(SCc3cc([N+](=O)[O-])cc([N+](=O)[O-])c3)n2CCOC2OC(CN)C(O)C2O)c1 (stereo not shown)", "organism": "Enterobacter cloacae", "method": "broth dilution", "strain": "DSM30054", "MIC": "64 µg/mL"}
{"SMILES": "C[C@@H](O)[C@H]1C(=O)N2C(C(=O)O)=C(S[C@@H]3CN[C@H](C(=O)N(C)C)C3)[C@H](C)[C@H]12", "organism": "Enterobacter cloacae", "method": "broth dilution", "strain": "ATCC13047", "MIC": "0.125 µg/mL"}
{"SMILES": "Cc1ccc2[nH]nc(-c3nnc(Nc4ccc([N+](=O)[O-])cc4)s3)c2c1", "organism": "Serratia marcescens", "strain": "ATCC8100", "MIC": "56.2 µg/mL"}
{"SMILES": "COc1ccc(N=Nc2c(N)nn3c(-c4ccc(C)cc4)cc(-c4ccc(OCc5ccccc5)cc4)nc23)cc1", "organism": "Enterobacter cloacae", "strain": "ATCC23355", "MIC": "31.3 µg/mL"}
{"SMILES": "CNC(C)C1CCC(N)C(OC2C(N)CC(N)C(OC3OCC(C)(O)C(NC)C3O)C2O)O1 (stereo not shown)", "organism": "Enterobacter cloacae", "method": "broth dilution", "strain": "ATCC13047", "MIC": "4 µg/mL"}
